Measured values taken from ChEMBL document CHEMBL5321217, “Identification of pyrrolo[3',4':3,4]cyclohepta[1,2-d][1,2]oxazoles as promising new candidates for the treatment of lymphomas” (Eur J Med Chem, 2023).
Activity calls are given as the source filed them. No cut-off for these calls is given here.

Legend:
[1] = system: MDA-MB-468; assay: Antiproliferative activity against human MDA-MB-468 cells assessed as growth inhibition incubated for 72 hrs by MTT assay; format: functional
[2] = system: CCRF-CEM; assay: Induction of apoptosis in human CCRF-CEM cells assessed as increase in apoptotic cells incubated for 48 hrs by annexin V-FITC and PI staining based flow cytometric analysis; format: functional, cell-based; conditions: dose 1-5 µM
Summary of the method: (§1)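 Cells exposed to several concentrations for 48 h, then stained with annexin V-FITC and PI and read by flow cytometry (FL1/FL3). Apoptotic cells = annexin V-positive plus annexin V/PI double-positive. Mean of three independent experiments.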

[3] = system: KM12; assay: Antiproliferative activity against human KM12 cells assessed as growth inhibition incubated for 72 hrs by MTT assay; format: functional
[4] = system: SF-539; assay: Antiproliferative activity against human SF-539 cells assessed as growth inhibition incubated for 72 hrs by MTT assay; format: functional
[5] = Cytotoxicity against resting human PBL cells assessed as inhibition of cell growth measured after 72 hrs by MTT assay; format: toxicity, cell-based; conditions: resting human peripheral blood lymphocytes (PBL)
[6] = system: NCI-H322M; assay: Antiproliferative activity against human NCI-H322M cells assessed as growth inhibition incubated for 72 hrs by MTT assay; format: functional
[7] = Cytotoxicity against PHA-induced human PBL cells assessed as inhibition of cell growth measured after 72 hrs by MTT assay; format: toxicity, cell-based; conditions: PHA-induced human peripheral blood lymphocytes (PBL)
[8] = system: SU-DHL10; assay: Antiproliferative activity against human SU-DHL-10 cells assessed as cell growth inhibition measured after 72 hrs by MTT assay; format: functional, cell-based; conditions: SU-DHL10, 72 h
Summary of the method: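 Lymphoma cells grown in RPMI-1640 with 20% FBS, seeded at 5,000–10,000 cells/well by doubling time. Doses 0–10 μM, 1:2 serial dilution, DMSO ≤0.1%, 72 h at 37 °C, 5% CO2. MTT (5 mg/mL stock) added for 4 h, SDS lysis, A570 read against medium-only blanks. IC50 from triplicate assays.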

[9] = system: OVCAR-8; assay: Antiproliferative activity against human OVCAR-8 cells assessed as growth inhibition incubated for 72 hrs by MTT assay; format: functional
[10] = system: SK-OV-3; assay: Antiproliferative activity against human SK-OV-3 cells assessed as growth inhibition incubated for 72 hrs by MTT assay; format: functional
[11] = system: ACHN; assay: Antiproliferative activity against human ACHN cells assessed as growth inhibition incubated for 72 hrs by MTT assay; format: functional
[12] = system: UACC-62; assay: Antiproliferative activity against human UACC-62 cells assessed as growth inhibition incubated for 72 hrs by assay; format: functional
[13] = system: A498; assay: Antiproliferative activity against human A498 cells assessed as growth inhibition incubated for 72 hrs by MTT assay; format: functional
[14] = Antiproliferative activity against human MINO cells assessed as reduction in cell proliferation at 1 uM measured after 72 hrs by MTT assay relative to control; format: functional; set-up: scale not given: the % may be the effect or the level left
Summary of the method: (§2)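 Single-dose screen at 1 μM for 72 h at 37 °C, 5% CO2 (DMSO ≤0.1%). Cells in RPMI-1640 with 20% FBS, seeded at 5,000–10,000 cells/well. MTT added for 4 h, SDS lysis, A570 read with medium-only blanks. Percent proliferation relative to untreated cells, run in triplicate.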

[15] = system: HOP-92; assay: Antiproliferative activity against human HOP-92 cells assessed as growth inhibition incubated for 72 hrs by MTT assay; format: functional
[16] = system: HL-60(TB); assay: Antiproliferative activity against human HL-60(TB) cells assessed as growth inhibition incubated for 72 hrs by […]; format: functional
Summary of the method: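 NCI 60-cell-line panel screen. […] Compounds were dissolved in DMSO as 10 mM stocks, and DMSO in the assays stayed at or below 0.1%.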

[17] = system: SNB-19; assay: Antiproliferative activity against human SNB-19 cells assessed as growth inhibition incubated for 72 hrs by MTT assay; format: functional
[18] = system: MOLT-4; assay: Antiproliferative activity against human MOLT-4 cells assessed as growth inhibition incubated for 72 hrs by MTT assay; format: functional
[19] = system: LOX IMVI; assay: Antiproliferative activity against human LOX IMVI cells assessed as growth inhibition incubated for 72 hrs by MTT assay; format: functional
[20] = system: VL51; assay: Induction of cell cycle arrest in human VL51 cells assessed as accumulation of cells at G2/M phase at 1 uM incubated for 24 hrs by PI staining based flow cytometry analysis; format: functional
Summary of the method: (§3)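 Seeding in 6-well plates, 2 mL medium: A549 5×10^4, CCRF-CEM 2.5×10^5, VL51 2.0×10^5. 24 h treatment, A549 detached with trypsin-EDTA. Cells fixed in 70% ice-cold ethanol, PI-labelled, analysed by flow cytometry. Mean of two independent experiments.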

[21] = system: VL51; assay: Induction of cell cycle arrest in human VL51 cells assessed as accumulation of cells at M phase by measuring p-Histone H3 positive cells incubated for 24 hrs by PI staining based flow cytometry analysis; format: functional; conditions: dose 0.5-1 µM
[22] = system: BT-549; assay: Antiproliferative activity against human BT-549 cells assessed as growth inhibition incubated for 72 hrs by MTT assay; format: functional
[23] = system: CAKI-1; assay: Antiproliferative activity against human CAKI-1 cells assessed as growth inhibition incubated for 72 hrs by MTT assay; format: functional
[24] = system: SW-620; assay: Antiproliferative activity against human SW-620 cells assessed as growth inhibition incubated for 72 hrs by MTT assay; format: functional
[25] = system: CCRF-CEM; assay: Induction of cell cycle arrest in human CCRF-CEM cells assessed as accumulation of cells at G2/M phase at 1 uM incubated for 24 hrs by PI staining based flow cytometry analysis; format: functional; summary of the method: as §3
[26] = system: VL51; assay: Induction of mitochondrial membrane potential depolarization in human VL51 cells at 0.5 to 1 uM measured after 24 hrs by JC-1 fluorescent dye based flow cytometry analysis; format: functional, cell-based; conditions: dose 0.5-1 µM
Summary of the method: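 VL51 cells treated 24 h at 0.5 and 1.0 μM, labelled with JC-1, analysed by flow cytometry in FL1 and FL2 channels.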

[27] = system: RXF 393; assay: Antiproliferative activity against human RXF 393 cells assessed as growth inhibition incubated for 72 hrs by MTT assay; format: functional
[28] = system: DU-145; assay: Antiproliferative activity against human DU-145 cells assessed as growth inhibition incubated for 72 hrs by MTT assay; format: functional
[29] = system: VL51; assay: Induction of cell cycle arrest in human VL51 cells assessed as reduction in accumulation of cells at S phase at 1 uM incubated for 24 hrs by PI staining based flow cytometry analysis; format: functional; summary of the method: as §3
[30] = system: T47D; assay: Antiproliferative activity against human T47D cells assessed as growth inhibition incubated for 72 hrs by MTT assay; format: functional
[31] = system: A549; assay: Induction of cell cycle arrest in human A549 cells assessed as accumulation of cells at G2/M phase at 1 uM incubated for 24 hrs by PI staining based flow cytometry analysis; format: functional; summary of the method: as §3
[32] = Antiproliferative activity against human HBL1 cells assessed as reduction in cell proliferation at 1 uM measured after 72 hrs by MTT assay relative to control; format: functional; set-up: scale not given: the % may be the effect or the level left; summary of the method: as §2
[33] = system: MDA-MB-435; assay: Antiproliferative activity against human MDA-MB-435 cells assessed as growth inhibition incubated for 72 hrs by MTT assay; format: functional
[34] = system: A549; assay: Antiproliferative activity against human A549 cells assessed as growth inhibition incubated for 72 hrs by MTT assay; format: functional
[35] = system: A549; assay: Induction of apoptosis in human A549 cells assessed as increase in apoptotic cells incubated for 48 hrs by annexin V-FITC and PI staining based flow cytometric analysis; format: functional, cell-based; conditions: dose 1-5 µM; summary of the method: as §1

SMILES: COc1ccc(Cn2cc3c(c2-c2cc(OC)c(OC)c(OC)c2)CCCc2cnoc2-3)cc1N
- GI50 [1]: 650 nM
- Activity [2]: Dose-Dependent Effect
- GI50 [3]: 560 nM
- GI50 [4]: 400 nM
- IC50 at 72 h [5]: > 10000 nM
- GI50 [6]: 840 nM
- IC50 at 72 h [7]: > 10000 nM
- IC50 [8]: 500 nM
- GI50 [9]: 1570 nM
- GI50 [10]: 680 nM
- GI50 [11]: 690 nM
- GI50 [12]: 430 nM
- GI50 [13]: 360 nM
- Activity [14]: >50%
- GI50 [15]: 520 nM
- GI50 [16]: 300 nM
- GI50 [17]: 810 nM
- GI50 [18]: 650 nM
- GI50 [19]: 700 nM
- Activity [20]: Active
- Activity [21]: Dose-Dependent Effect
- GI50 [22]: 250 nM
- GI50 [23]: 580 nM
- GI50 [24]: 430 nM
- Activity [25]: Active
- Activity [26]: Active
- GI50 [27]: 450 nM
- GI50 [28]: 840 nM
- Activity [29]: Active
- GI50 [30]: 390 nM
- Activity [31]: Active
- Activity [32]: >50%
- GI50 [33]: 240 nM
- GI50 [34]: 950 nM
- Activity [35]: Dose-Dependent Effect

SMILES: COc1ccc(Cn2cc3c(c2-c2cc(OC)c(OC)c(OC)c2)CCCc2cnoc2-3)cc1
- GI50 [1]: 560 nM
- Activity [2]: Dose-Dependent Effect
- GI50 [3]: 690 nM
- GI50 [4]: 700 nM
- IC50 at 72 h [5]: > 10000 nM
- GI50 [6]: 3280 nM
- IC50 at 72 h [7]: > 10000 nM
- IC50 [8]: 1800 nM
- GI50 [9]: 4300 nM
- GI50 [10]: 4180 nM
- GI50 [11]: 900 nM
- GI50 [12]: 910 nM
- GI50 [13]: 690 nM
- Activity [14]: >50%
- GI50 [15]: 1270 nM
- GI50 [16]: 350 nM
- GI50 [17]: 1530 nM
- GI50 [18]: 800 nM
- GI50 [19]: 990 nM
- Activity [20]: Active
- Activity [21]: Dose-Dependent Effect
- GI50 [22]: 480 nM
- GI50 [23]: 490 nM
- GI50 [24]: 470 nM
- Activity [25]: Active
- Activity [26]: Active
- GI50 [27]: 660 nM
- GI50 [28]: 4110 nM
- Activity [29]: Active
- GI50 [30]: 1850 nM
- Activity [31]: Active
- Activity [32]: >50%
- GI50 [33]: 230 nM
- GI50 [34]: 2340 nM
- Activity [35]: Dose-Dependent Effect
